Screening data: PubChem, several laboratories
Sampled rows, rich in hits. Any-hit rate of the full collection: about 4.6%.
ALR H2O2 inh: blocks human ALR sulfhydryl oxidase activity; purified ALR, DTT oxidation, H2O2 HRP-luminol luminescence; inhibition, % (no concentration beside the values); 290,000 compounds, 3.8% hits; AID 485317;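 active means mean replicate inhibition above about 79%, with every replicate also reaching it, limit read from the data; inconclusive means only one of the two criteria met; inactive means mean below limit and not every replicate reaching it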
Target sequence (P55789 whole entry, looked up): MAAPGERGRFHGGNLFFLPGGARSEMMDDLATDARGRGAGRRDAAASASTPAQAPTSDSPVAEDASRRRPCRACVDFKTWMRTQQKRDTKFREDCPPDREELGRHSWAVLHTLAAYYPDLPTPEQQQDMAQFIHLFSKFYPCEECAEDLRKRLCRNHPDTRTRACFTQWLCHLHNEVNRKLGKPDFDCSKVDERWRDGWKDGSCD
NALP1 inh: inhibitors of NALP1 inflammasome in yeast | 280,000 compounds, 0.61% hits | S. cerevisiae NALP1/ASC/caspase-1 growth, X-gal OD620, 72 h | inhibition, % at 10 µM | AID 2071; in the data active means inhibition mostly above about 24%, no sharp cut-off; inactive means mostly below about 32%
Arr AP2 block: blocks beta-arrestin peptide binding to AP2 adaptin | FITC-arrestin peptide / GST-AP2 beads, flow cytometry; AP2 beta2 appendage carries R879A mutation | inhibition, % at 10 µM | 340,000 compounds, 0.31% hits;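 active means inhibition above a set limit, near 3 SD of compounds lacking own fluorescence, cut at about 54% in these data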
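Assay system: GST-AP2 R879A bound to glutathione beads, E. coli-expressed; Medium: PBS with 0.05% Tween 20 and 0.1% BSA; Also added: fluorescein-tagged arrestin peptide at 50 nM final; Timing: 12 min plus 1 h, RT; Measured by: flow cytometry, FL1 (488/535 nm); Evaluation: percent drop in bead-associated FITC signal.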
PolyA inh: inhibitors of polyadenylation in S. cerevisiae | 300,000 compounds, 0.02% hits | activity score, % at 12 µM | S. cerevisiae SKY197-pL101 polyadenylation reporter, beta-gal luminescence; efflux-impaired pdr1/pdr3 knockout yeast; score 100 = 6 SD above DMSO;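 active means lowest replicate activity score at least 50, where 100 means six control SD above control mean; inconclusive means lowest score under 50 but half or more replicates reach 50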;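 further: yeast exposed to compound for 9 h at 30 °C; higher score means more reporter readthrough which indicates perturbed polyadenylation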
NALP3 yeast inh: blocks the NALP3 inflammasome reconstituted in yeast; Yeast reconstituted NLRP3/ASC/caspase-1, beta-gal luminescence, 24 h; AID 2825; inhibition, % at 10 µM; 330,000 compounds, 0.39% hits;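 active means inhibition of 50% or more; inactive means inhibition below 50%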
Pemphigus Ab inh: human desmoglein-3 autoantibody binding inhibition; DSG3-coupled beads, scFv-anti-DSG3-GFP binding, flow cytometry; hits give low values; P32926; 310,000 compounds, 0.48% hits; binding (percent of control), % at 10 µM;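 active means binding more than 3 SD below its plate's average and above zero; inconclusive means below that plate limit but binding exactly zero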;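 further: hits lower antibody fragment binding to DSG3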
Hits are given with their value.

For Cc1nnc(SCC(=O)N(C)CC(=O)Nc2ccccc2Cl)s1 the results were ALR H2O2 inh inactive, Arr AP2 block inactive, PolyA inh inactive, NALP3 yeast inh inactive and Pemphigus Ab inh inactive.
`CC(=O)Nc1ccc(C(=O)OCC(=O)N2CCN(C(=O)c3ccco3)CC2)cc1` gave ALR H2O2 inh inactive, Arr AP2 block inactive, NALP3 yeast inh inactive and Pemphigus Ab inh inactive.
For COC(C(=O)Nc1ccnn1C1CCN(Cc2ccc(Cl)s2)CC1)c1ccccc1 (stereo unspecified) the results were ALR H2O2 inh inactive, NALP1 inh inactive, Arr AP2 block inactive, PolyA inh inactive, NALP3 yeast inh inactive and Pemphigus Ab inh inactive.
CC(=O)c1ccc(NC(=O)CSc2ccc(-c3sc(C)nc3C)nn2)cc1 was read as ALR H2O2 inh 99, NALP1 inh inactive, Arr AP2 block inactive, PolyA inh inactive, NALP3 yeast inh inactive and Pemphigus Ab inh inactive.
`Cc1cc(OCc2cn(CC(=O)c3ccc(O)cc3)nn2)ccc1[N+](=O)[O-]` gave Arr AP2 block inactive and Pemphigus Ab inh inactive.
`CC(C)c1ccc(NC2CCCN(C(=O)CCN3CCCCC3=O)C2)cc1` (stereo unspecified) gave ALR H2O2 inh 97.5, NALP1 inh inactive, Arr AP2 block inactive, PolyA inh inactive and NALP3 yeast inh inactive.
CC1(C)CC(=O)C=C(c2ccc(COC(=O)c3cccc(C(F)(F)F)c3)cc2)C1=O was read as Pemphigus Ab inh inactive.
Screening Cc1ccc2c(c1)N(CC(=O)N1CCCC1)C(=O)c1cccnc1O2 returned ALR H2O2 inh inactive, NALP1 inh inactive, Arr AP2 block inactive, PolyA inh inactive, NALP3 yeast inh inactive and Pemphigus Ab inh inactive.
`O=C(CC1OC(=O)c2ccccc21)Nc1cc(Cl)ccc1N1CCCC1` (stereo unspecified) gave ALR H2O2 inh 96.7, Arr AP2 block inactive, PolyA inh inactive, NALP3 yeast inh inactive and Pemphigus Ab inh inactive.
`CC(=O)Nc1ccc2cnn(C(C)=O)c2c1` gave Pemphigus Ab inh inactive.
For Cc1nc2cc(N)ccc2n1-c1ccccc1 the results were ALR H2O2 inh 99, NALP1 inh inactive, Arr AP2 block inactive, PolyA inh inactive, NALP3 yeast inh inactive and Pemphigus Ab inh inactive.
COc1ccc(CCN(Cc2ccccn2)C(=S)Nc2cccc(SC)c2)cc1OC was read as ALR H2O2 inh inactive, NALP1 inh inactive, Arr AP2 block inactive, PolyA inh inactive, NALP3 yeast inh inactive and Pemphigus Ab inh inactive.
Screening CC(=O)Nc1ccc(NC(=O)CSc2nnc(C)c(=O)[nH]2)cc1 returned ALR H2O2 inh 98, NALP1 inh inactive, Arr AP2 block inactive, PolyA inh inactive, NALP3 yeast inh inactive and Pemphigus Ab inh inactive.
For COc1ccc(-c2c(C)nn(Cc3ccccc3)c2N)cc1 the results were ALR H2O2 inh 97, NALP1 inh inactive, Arr AP2 block inactive, PolyA inh inactive, NALP3 yeast inh inactive and Pemphigus Ab inh inactive.
`CC1(C)Oc2ccc(C(=O)N/N=C/c3ccc(O)cc3)cc2NC1=O` gave ALR H2O2 inh 99, NALP1 inh inactive, Arr AP2 block inactive, PolyA inh inactive, NALP3 yeast inh inactive and Pemphigus Ab inh inactive.
For C=CCc1cccc(CNc2nc3ccccc3n2CCN2CCOCC2)c1O the results were ALR H2O2 inh inactive, NALP1 inh inactive, Arr AP2 block inactive, PolyA inh inactive, NALP3 yeast inh inactive and Pemphigus Ab inh inactive.
COc1ccccc1-n1nnnc1SCC(=O)NC1CCCCC1 was read as ALR H2O2 inh inactive, NALP1 inh inactive, Arr AP2 block inactive, PolyA inh inactive, NALP3 yeast inh inactive and Pemphigus Ab inh inactive.
For COc1ccc(NC(=O)CN(c2ccc(OC)cc2)S(=O)(=O)c2c(C)nn(C)c2C)cc1 the results were ALR H2O2 inh inactive, NALP1 inh inactive, Arr AP2 block inactive, PolyA inh inactive, NALP3 yeast inh inactive and Pemphigus Ab inh -9.2.
`CC(C)(C)S(=O)(=O)N1Cc2cc(=O)n(Cc3ccccc3)c(CCO)c2[C@H]1CCO` gave Arr AP2 block inactive and Pemphigus Ab inh inactive.
Screening COc1ccc(N2CC(C(=O)Nc3nnc(SCC(=O)Nc4ccc(NC(C)=O)cc4)s3)CC2=O)cc1 (stereo unspecified) returned Pemphigus Ab inh 85.
Screening Cc1c(-c2ccc(F)cc2)[n+](=O)c(-c2ccc(F)cc2)c(C)n1[O-] returned ALR H2O2 inh inactive, NALP1 inh 41.9, Arr AP2 block inactive, PolyA inh inactive and NALP3 yeast inh inactive.
`Cc1nn(CCc2n[nH]c(=S)n2-c2ccc(F)c(Cl)c2)c(C)c1[N+](=O)[O-]` gave ALR H2O2 inh 92, NALP1 inh inactive, PolyA inh inactive, NALP3 yeast inh inactive and Pemphigus Ab inh inactive.
For O=C(CCN1CCOCC1)NNC(=S)NC(=O)c1ccc(Br)cc1 the results were ALR H2O2 inh 99.0, NALP1 inh inactive, Arr AP2 block inactive, PolyA inh inactive, NALP3 yeast inh inactive and Pemphigus Ab inh inactive.
`Cc1[nH]n(-c2ccccc2)c(=O)c1N=Nc1cccc(S(=O)(=O)N2CCOCC2)c1` gave ALR H2O2 inh inactive, NALP1 inh inactive, Arr AP2 block inactive, PolyA inh inactive, NALP3 yeast inh inactive and Pemphigus Ab inh 64.
`CC1CCC(NC(=O)CCCn2sc3ccccc3c2=O)CC1` (stereo unspecified) gave ALR H2O2 inh inactive, NALP1 inh inactive, Arr AP2 block inactive, PolyA inh inactive, NALP3 yeast inh inactive and Pemphigus Ab inh inactive.
`COc1ccc(Cl)cc1C(=O)Nc1ccccc1N1CCN(C(=O)C(C)C)CC1` gave ALR H2O2 inh inactive, NALP1 inh inactive, Arr AP2 block inactive, PolyA inh inactive, NALP3 yeast inh inactive and Pemphigus Ab inh inactive.
`COc1cc(C2C3=C(CCCC3=O)Nc3[nH]n(-c4ccccc4)c(=O)c32)ccc1O` (stereo unspecified) gave ALR H2O2 inh 100, NALP1 inh inactive, Arr AP2 block inactive, NALP3 yeast inh inactive and Pemphigus Ab inh inactive.
Screening Cc1cc(C(=O)NC2CCCCCC2)c2ccccc2n1 returned ALR H2O2 inh inactive, Arr AP2 block inactive, NALP3 yeast inh inactive and Pemphigus Ab inh inactive.
`CC1CC2=C(C(=O)O1)C(C)Nc1ccccc1N2` (stereo unspecified) gave NALP1 inh inactive, Arr AP2 block inactive, PolyA inh inactive, NALP3 yeast inh inactive and Pemphigus Ab inh inactive.
For O=C(CN1CCCc2ccccc21)N/N=C/c1ccc(O)cc1O the results were ALR H2O2 inh 98, NALP1 inh inactive, Arr AP2 block inactive, PolyA inh inactive, NALP3 yeast inh inactive and Pemphigus Ab inh inactive.
For O=C(c1ccccc1)N(Nc1ccccc1)c1ccccc1 the results were ALR H2O2 inh 76, NALP1 inh inactive, Arr AP2 block inactive, PolyA inh inactive, NALP3 yeast inh inactive and Pemphigus Ab inh inactive.
Screening CC(C)Cc1c(O)nc(SCC(=O)Nc2ccc3c(c2)CCC3)[nH]c1=O returned ALR H2O2 inh 98.7, NALP1 inh inactive, Arr AP2 block inactive, PolyA inh inactive, NALP3 yeast inh inactive and Pemphigus Ab inh inactive.
